G6PDH CS – inhibits Leuconostoc G6PDH, flagging false hits in G6PDH-based assays | Purified L. mesenteroides G6PDH, diaphorase/resazurin coupled fluorescence, 45 min | inhibition, % at 5 µM | 200,000 tested, 0.12% active | AID 1020; in the data active means inhibition above about 50%
PMI act – increases human mannose-6-phosphate isomerase activity. activation factor at 20 µM. 190,000 tested, 0.005% active. purified human PMI, coupled resazurin fluorescence, 20 min; active compounds read high; 1 = vehicle control, 0 substrate-free wells. P34949;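 active means activation factor of 2 or more at 20 µM, relative to plate controls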
Target sequence (P34949 whole entry, looked up): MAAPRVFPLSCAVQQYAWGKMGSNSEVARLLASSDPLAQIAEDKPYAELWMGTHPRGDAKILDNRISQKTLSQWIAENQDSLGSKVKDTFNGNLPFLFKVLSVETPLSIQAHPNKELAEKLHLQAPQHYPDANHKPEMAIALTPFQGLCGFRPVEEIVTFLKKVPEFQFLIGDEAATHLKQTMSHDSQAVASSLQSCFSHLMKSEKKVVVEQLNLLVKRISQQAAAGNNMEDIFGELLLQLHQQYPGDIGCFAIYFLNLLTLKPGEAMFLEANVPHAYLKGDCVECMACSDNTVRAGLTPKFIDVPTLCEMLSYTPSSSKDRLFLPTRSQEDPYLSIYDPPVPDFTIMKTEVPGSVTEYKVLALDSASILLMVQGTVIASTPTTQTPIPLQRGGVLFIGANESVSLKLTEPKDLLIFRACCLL
PMI act satM6P – increases human PMI activity with near-saturating mannose 6-phosphate. P34949. coupled PMI enzyme assay, resazurin fluorescence, 20 min; active compounds read high; 1 = untreated enzyme, 0 = substrate-free blank. activation factor at 20 µM. 190,000 tested, 0.34% active. AID 1216;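 active means activation factor of 2 or more at 20 µM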
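test system = human PMI in coupled enzyme assay | medium = HEPES-buffered pH 7.4 with magnesium and detergent | also added = 1.0 mM mannose-6-phosphate substrate with 0.22 mM NADP+ | compound = 20 µM single dose | times = 20 min incubation at room temperature | measured by = resorufin fluorescence (Ex 544/Em 590 nm) from resazurin via diaphorase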
Diaph inh CS – counter-screen for diaphorase-based assays: diaphorase inhibitors and chemical oxidizers; diaphorase resazurin-to-resorufin fluorescence, NADH, 16 min; bacterial (C. kluyveri) enzyme, not human; 190,000 tested, 0.69% active; inhibition, % at 20 µM;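 active means primary screen inhibition at 20 µM above a set limit, cut at about 50% in these data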;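 further: plate controls were DMSO with full reaction for no effect and wells lacking NADH for full effect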
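Test system: Clostridium kluyveri diaphorase enzyme / Quantity: diaphorase at 0.14 U/mL in enzyme working solution / Incubation: 16-min room-temperature incubation before reading / Benchmarks: NADH-free wells as positive control, DMSO-only neutral wells / Signal: resorufin fluorescence 544/590 nm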
Tb hexokinase – blocks Trypanosoma brucei hexokinase 1 activity | recombinant TbHK1, G6PDH-coupled NADH A340 | inhibition, % at 10 µM | 220,000 tested, 0.11% active;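 active means inhibition of 50% or more in the single-dose primary screen; inactive means inhibition below 50%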
Diaphorase act – activates diaphorase or chemically reduces, flagging diaphorase assay artifacts; activation factor at 20 µM; Diaphorase/resazurin coupled assay, resorufin fluorescence, 16 min; active compounds read high; 1 = vehicle wells, 0 = NADH-free wells; 190,000 tested, 0.005% active; AID 1229;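 active means diaphorase activity raised at least twofold by the compound at 20 µM; inactive means activation factor below 2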
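Material: purified diaphorase enzyme from Clostridium kluyveri; Also added: 0.114 mM NADH and 0.1 mM resazurin, final amounts; Doses: single compound dose of 20 µM, 1% DMSO final; Times: 16 min enzyme reaction, ambient temperature; Detection: resorufin fluorescence, excitation 544 nm, emission 590 nm; Measure: increased resorufin signal from activators or reducing compounds.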
* hit, by the source's call; x = no result shown. Rows were chosen to be rich in hits. Some 1.1% of all compounds tested hit in one or more screens of this group.

SMILES	G6PDH CS	PMI act	PMI act satM6P	Diaph inh CS	Tb hexokinase	Diaphorase act
Cc1ccc(N/N=C/c2c(C)c(C#N)c(=O)n(C)c2O)cc1C	29.5	0.6	0.8	69.1*	-31.5	0.3
O=C(/C=C/c1ccccc1)NC(=S)NNC(=O)c1cccnc1	6.1	1	1	81.2*	-14.8	0.2
CCOC(=O)c1c(C)sc2c1N(C(=O)CN(CC)CC)c1cc(Cl)ccc1S2	3.3	0.9	0.9	24.8	-11.0	0.8
O=C(NC1CCCCC1)Oc1cccc2ccccc12	52.1*	0.7	0.4	27.9	-4.7	0.7
CCc1cc2c(=O)n(CCC(C)C)c(=S)[nH]c2s1	-5.6	1.1	1.1	55.6*	-10.8	0.4
CCOC(=O)c1c(NC(=O)c2cc(C)on2)c2cc([N+](=O)[O-])ccc2n1C	x	x	x	x	-14.1	x
O=C1N/C(=C/c2ccc(N3CCOCC3)o2)C(=O)N1c1cccc(Cl)c1	3.7	1	0.8	15.6	-5.9	0.8
C/C(=N\NC(=O)c1ccc(N/N=C(\C)c2ccc(O)cc2)cc1)c1ccc(O)cc1	x	x	x	x	-126.6	x
CCOC(=O)c1c(C)oc2c1c(CN1CCN(CCO)CC1)c(O)c1ccccc12	47.5	0.4	0.2	61.0*	-14.0	0.4
CCCn1c(=S)[nH]c2ccccc2c1=O	14.3	1	1	19.1	-2.0	0.8
Cc1ccc(/C=C/C(=O)CCC(=O)O)cc1	0.2	1	1.1	-8.0	-12.3	1.1
Cc1cc(=O)n2[nH]c(-c3ccsc3-n3c(C)ccc3C)cc2n1	x	x	x	x	-6.7	x
COc1cc2c(cc1OC)C(c1ccccc1)N(S(C)(=O)=O)CC2 (configuration not stated)	2.3	0.9	0.9	81.5*	-2.6	0.2
O=C(NCCc1c[nH]c2ccccc12)c1cnccn1	-1.6	1	1	7.2	2.9	0.9
CCOC(=O)C(C)On1c(-c2cccc(Cl)c2)nc2ccc([N+](=O)[O-])cc21 (configuration not stated)	2.5	1.6	2*	12.9	-25.9	0.9
Cc1cccc(NCc2ccc(O)c3ncccc23)c1	36.0	0.6	0.3	77.6*	-3.1	0.2
C=CCNC(=S)Nc1ccc(N(C)C)cc1	x	x	x	x	-10.1	x
COc1ccc(Cc2nc3ccccc3n2C)cc1	2.9	1.2	1.2	16.8	-2.9	0.8
O=C(O)c1cccc(C(=O)O)n1	29.0	0.4	0.5	70.7*	12.9	0.3
NC(=O)CN1CCOCCN(CC(N)=O)CCOCC1	55.9*	1	0.9	8.2	x	0.9
Cc1ccc(F)c([C@H]2C3C=CCC(c4ccccc4)C3C(=O)N2Cc2ccccc2)c1 (some centres not stated)	x	x	x	x	1.7	x
COc1ccc(CCN(C)C(=O)CSc2nnnn2C)cc1OC	9.8	1.1	1.1	-7.5	-7.9	1.1
CC1=C(C(=O)OCc2ccc3c(c2)OCO3)C(c2ccc(O)c([N+](=O)[O-])c2)NC(=O)N1 (configuration not stated)	-3.1	1	1	51.5*	-1.4	0.5
O=[N+]([O-])c1ccc(N/N=C/c2ccc(O)c(O)c2O)c(S(=O)(=O)N2CCOCC2)c1	24.5	0.2	0.2	88.0*	-0.5	0.1
CCCN1CCC(=NNc2ccc(C(=O)O)cc2)CC1	6.5	1.8	3*	-7.8	-1.8	1.1
COC(=O)c1nc(NC2=NCCCCC2)n[nH]1	4.4	1.1	1.1	3.8	-10.0	1
Cc1ccc(NNC2CC(=O)N(c3cccc(Cl)c3)C2=O)cc1 (configuration not stated)	-6.6	1.7	2.6*	6.6	-11.2	0.9
CC(C)c1ccccc1NC(=O)COC(=O)c1c2c(nc3ccccc13)CCN(Cc1ccccc1)C2	-7.6	1.5	2.1*	16.4	-6.3	0.8
